Common to all, as to format: functional, cell-based
In one assay the test system is KB. Kind of assay: Cytotoxicity against human KB cells after 72 hrs by SRB assay. In outline:
(§1)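 SRB assay. HeLa and KB cells were grown in RPMI 1640 and MCF-7 cells in DMEM. Cells were fixed with 50% trichloroacetic acid for 1 h at 4 °C, then washed with distilled water. Unbound dye was removed with 1% acetic acid and plates were air dried overnight. OD read at 490 nm. Survival was taken as % absorbance of untreated control. Cytarabine served as internal standard. Three independent experiments.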
In general terms: The SRB assay estimates cell density from bound dye.

In a further assay the test system is MCF7. Kind of assay: Cytotoxicity against human MCF7 cells after 72 hrs by SRB assay. The conditions noted are these: MCF7, 72 h. The gist of the method:
as §1

The subject of a further assay is HeLa. Kind of assay: Cytotoxicity against human HeLa cells after 72 hrs by SRB assay. The gist of the method: as §1

Some results are limits rather than exact numbers.

Take `[N-]=[N+]=N[C@H]1C[C@H](n2cc(F)c(=O)[nH]c2=O)O[C@@H]1CO`: the figures for the IC50 in the assay with KB, in the assay with MCF7 and with HeLa were 8.11 µM, 10.3 µM and 11.1 µM, respectively.
For the compound `[N-]=[N+]=NCCCCNP(=O)(OC[C@H]1O[C@@H](n2cc(F)c(=O)[nH]c2=O)C[C@@H]1N=[N+]=[N-])Oc1ccc(Cl)cc1` (stereo not given in full), the concentration for half-maximal inhibition (IC50) in the assay on KB came to 46.6 µM; in the assay with MCF7, 22.4 µM; in the assay on HeLa it was 35.5 µM.
The matching figures for `COC(=O)[C@H](C)NP(=O)(OC[C@H]1O[C@@H](n2cc(F)c(=O)[nH]c2=O)C[C@@H]1N=[N+]=[N-])Oc1ccc(Cl)cc1` (stereo not given in full): more than 100 µM, 38.4 µM and 38.4 µM.
Taken in the same sequence, the figures for `CNP(=O)(OC[C@H]1O[C@@H](n2cc(F)c(=O)[nH]c2=O)C[C@@H]1N=[N+]=[N-])Oc1ccc(Cl)cc1` (stereo not given in full) were 8.64 µM, 4.42 µM and 8.43 µM.
Taken in the same sequence, the figures for `CCNP(=O)(OC[C@H]1O[C@@H](n2cc(F)c(=O)[nH]c2=O)C[C@@H]1N=[N+]=[N-])Oc1ccc(Cl)cc1` (stereo not given in full) were 1.64 µM, 1.88 µM and 1.64 µM.
Consider `[N-]=[N+]=N[C@H]1C[C@H](n2cc(F)c(=O)[nH]c2=O)O[C@@H]1COP(=O)(NCC(F)(F)F)Oc1ccc(Cl)cc1` (stereo not given in full), for which the results for the IC50 with KB, with MCF7 and with HeLa were 40.5 µM, 23.9 µM and 43.9 µM, respectively.
The matching figures for `CCCNP(=O)(OC[C@H]1O[C@@H](n2cc(F)c(=O)[nH]c2=O)C[C@@H]1N=[N+]=[N-])Oc1ccc(Cl)cc1` (stereo not given in full): 26.9 µM, 27.2 µM and 25.9 µM.
Taken in the same sequence, the figures for `C=CCNP(=O)(OC[C@H]1O[C@@H](n2cc(F)c(=O)[nH]c2=O)C[C@@H]1N=[N+]=[N-])Oc1ccc(Cl)cc1` (stereo not given in full) were 8.59 µM, 10.4 µM and 9.98 µM.
Taken in the same sequence, the figures for `C#CCNP(=O)(OC[C@H]1O[C@@H](n2cc(F)c(=O)[nH]c2=O)C[C@@H]1N=[N+]=[N-])Oc1ccc(Cl)cc1` (stereo not given in full) were 3.81 µM, 5.41 µM and 4.21 µM.
Turning to `[N-]=[N+]=NCCCNP(=O)(OC[C@H]1O[C@@H](n2cc(F)c(=O)[nH]c2=O)C[C@@H]1N=[N+]=[N-])Oc1ccc(Cl)cc1` (stereo not given in full), the IC50 in the assay on KB was 99.3 µM; with MCF7, 33.1 µM; in the assay with HeLa, 96.2 µM.
The matching figures for `CCCCNP(=O)(OC[C@H]1O[C@@H](n2cc(F)c(=O)[nH]c2=O)C[C@@H]1N=[N+]=[N-])Oc1ccc(Cl)cc1` (stereo not given in full): 38.7 µM, 41.8 µM and 32.9 µM.
In turn, `Nc1ccn([C@@H]2O[C@H](CO)[C@@H](O)[C@@H]2O)c(=O)n1` [CYTARABINE] yielded an IC50 in the assay on HeLa of 3.54 µM.
Consider `O=c1[nH]c(=O)n([C@H]2C[C@H](O)[C@@H](CO)O2)cc1F` [FLOXURIDINE], for which the IC50 turned out to be 8.69 µM in the assay on KB, 12.2 µM with MCF7 and 6.5 µM in the assay with HeLa.
`O=c1[nH]cc(F)c(=O)[nH]1` [FLUOROURACIL]: the IC50 came out at 4.84 µM with KB, 6.53 µM in the assay with MCF7 and 6.23 µM with HeLa.

Usually IC50 stands for the concentration that inhibits the measured activity by half. Read a low IC50 as inhibition by little substance.

Source of the values: ChEMBL document CHEMBL2424525, “Synthesis of 3'-azido-2',3'-dideoxy-5-fluorouridine phosphoramidates and evaluation of their anticancer activity” (Eur J Med Chem, 2013).
